Results from different studies.
Target: Serine/threonine-protein kinase pim-3 (PIM3, Homo sapiens, UniProt Q86V86)

SMILES	observed	technique	tested at	remaining binding [%]
O=C(c1ccc(Nc2nccc(-c3cc4ccccc4s3)n2)cc1)N1CCC(N2CCCC2)CC1	binding	competition with immobilised ligand	1 µM	78
CO[C@H]1CC[C@H](CNc2ccc(S(=O)(=O)NC(=O)c3ccc(N4CCN(CC5=C(c6ccc(Cl)cc6)CC(C)(C)CC5)CC4)cc3Oc3cnc4[nH]ccc4c3)cc2[N+](=O)[O-])CC1	cell-free assay	competition with immobilised ligand	1 µM	74
N[C@@H]1CCN(c2nccc(-c3cnn4ncccc34)n2)C1	binding		1 µM	100
CSc1cccnc1N1CCN(Cc2nc3ccccc3[nH]2)CC1	cell-free assay	competition with immobilised ligand	1 µM	94
C[C@H]1CCN(c2nccc(-c3cnn4ncccc34)n2)C1	binding		1 µM	81
O=C(NCC1CCOCC1)c1n[nH]cc1NC(=O)c1c(F)cccc1F	binding	competition with immobilised ligand	1 µM	99
N#CC1(c2ccccn2)CCN(Cc2cc(C(=O)N3CCCC3)c(=O)n3ccccc23)CC1	cell-free assay	competition with immobilised ligand	1 µM	99
C[C@@H](c1ccc(-n2cnc3c(N)ncnc32)cc1)N1CCc2nn(C)c(Cc3ccccc3)c2C1=O	binding	competition with immobilised ligand	0.1 µM	90
CN(CCCC(F)(F)F)c1nccc(-c2cnn3ncccc23)n1	binding		1 µM	100
Cc1cnc(Nc2ccc(C(=O)N3CCC(N4CCCC4)CC3)cc2)nc1-c1cc2ccccc2s1	binding	competition with immobilised ligand	1 µM	60
C[C@@H]1CN(c2ccc3ncc(-c4ccc5[nH]nc(C6CC6)c5c4)n3n2)C[C@H](C)O1	binding	competition with immobilised ligand	50 nM	81
COc1cnc(Nc2cccc(S(N)(=O)=O)c2)nc1N1CCN(c2ccccc2)C(=O)C1	binding	competition with immobilised ligand	1 µM	100
COc1ccc2c(c1)O[C@H](c1ccc(OC)c(OC)c1)C[C@@H]2NC(=O)C1(c2ccc3c(c2)OC(F)(F)O3)CC1	cell-free assay	competition with immobilised ligand	1 µM	100
CN(C)c1nccc(-c2cnc3ncccn23)n1	binding		1 µM	88
CO[C@@H](C)c1c(Nc2ccc([C@@H](N(C)C(=O)C3CCS(=O)(=O)CC3)C(F)(F)F)cc2)cnc2cc(Cl)nn12	cell-free assay	competition with immobilised ligand	1 µM	97
CC1CCCN1c1nccc(-c2cnn3ncccc23)n1 (stereo not shown)	binding		1 µM	100
